Data reported in ChEMBL document CHEMBL1134538, “Peptide folding induces high and selective affinity of a linear and small beta-peptide to the human somatostatin receptor 4” (J Med Chem, 2001).
Positions of bridges follow the written chain, without caps; N, C: chain ends. Non-standard residues stand in square brackets, D forms with d. Residues, ends and D or L forms follow the SMILES beside them. *: point of attachment. Threoninol(2S,3R) = C[C@@H](O)[C@H](CO)N*

Experiments:
Assay type in all cases: cell-based
[1] = target: Somatostatin receptor type 5 (Homo sapiens) (UniProt P35346); assay: Binding assay at human somatostatin receptor 5 (hsst5) expressed in CCL-39 cells using LTT-CST-14-(Tyr10) as radioligand.
In short: (§1)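 Chinese hamster lung fibroblast CCL39 cells stably expressing each hsst receptor; crude membrane homogenates in 10 mM HEPES pH 7.5, 0.5% BSA, 5 mM MgCl2, 5 mg/mL bacitracin. Vacuum filtration, bound radioactivity counted. Triplicate curves fitted by nonlinear regression; pKD reported.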

[2] = target: Somatostatin receptor type 1 (Homo sapiens) (UniProt P30872); assay: Binding assay at human somatostatin receptor 1 (hsst1) expressed in CCL-39 cells using LTT-CST-14-(Tyr10) as radioligand.
In short: as §1, with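 “bacitracin. Competition against 25-50 pM [125I][Tyr10]CST14; 1 µM SRIF14 defines nonspecific binding.” for “bacitracin.”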

[3] = target: Somatostatin receptor type 3 (Homo sapiens) (UniProt P32745); assay: Binding assay at human somatostatin receptor 3 (hsst3) expressed in CCL-39 cells using LTT-CST-14-(Tyr10) as radioligand.
In short: as §1, with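 “bacitracin. Competition against 25-50 pM [125I][Tyr10]CST14; 1 µM SRIF14 defines nonspecific binding.” for “bacitracin.”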

[4] = target: Somatostatin receptor type 4 (Homo sapiens) (UniProt P31391); assay: Binding assay at human somatostatin receptor 4 (hsst4) expressed in CCL-39 cells using LTT-CST-14-(Tyr10) as radioligand.; in short: as §1
[5] = target: Somatostatin receptor type 2 (Homo sapiens) (UniProt P30874); assay: Binding assay at human somatostatin receptor 2 (hsst2) expressed in CCL-39 cells using LTT-CST-14-(Tyr10) as radioligand.; in short: as §1
Sequence of Somatostatin receptor type 2 (Homo sapiens) (P30874 whole entry): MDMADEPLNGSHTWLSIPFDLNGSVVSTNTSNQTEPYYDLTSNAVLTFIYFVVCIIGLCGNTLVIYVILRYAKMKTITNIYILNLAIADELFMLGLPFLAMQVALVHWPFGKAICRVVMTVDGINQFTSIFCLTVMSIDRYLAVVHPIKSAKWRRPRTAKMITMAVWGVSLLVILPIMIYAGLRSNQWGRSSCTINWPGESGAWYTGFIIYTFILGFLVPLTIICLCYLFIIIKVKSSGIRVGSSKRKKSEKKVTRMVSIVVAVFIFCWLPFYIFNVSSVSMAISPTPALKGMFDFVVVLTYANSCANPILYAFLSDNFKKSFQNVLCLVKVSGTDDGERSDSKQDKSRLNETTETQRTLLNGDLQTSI

Sequence of Somatostatin receptor type 5 (Homo sapiens) (P35346 whole entry): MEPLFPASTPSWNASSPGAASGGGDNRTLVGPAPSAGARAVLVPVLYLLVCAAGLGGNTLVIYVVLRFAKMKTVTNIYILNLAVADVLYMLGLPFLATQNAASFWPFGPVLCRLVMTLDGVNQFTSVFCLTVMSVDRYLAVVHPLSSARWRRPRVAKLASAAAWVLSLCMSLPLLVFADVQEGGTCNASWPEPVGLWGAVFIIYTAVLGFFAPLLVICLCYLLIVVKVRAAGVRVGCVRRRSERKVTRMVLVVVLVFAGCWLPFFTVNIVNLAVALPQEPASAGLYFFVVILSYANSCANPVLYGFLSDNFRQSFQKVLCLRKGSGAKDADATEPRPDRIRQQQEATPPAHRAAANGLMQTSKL
Sequence of Somatostatin receptor type 4 (Homo sapiens) (P31391 whole entry): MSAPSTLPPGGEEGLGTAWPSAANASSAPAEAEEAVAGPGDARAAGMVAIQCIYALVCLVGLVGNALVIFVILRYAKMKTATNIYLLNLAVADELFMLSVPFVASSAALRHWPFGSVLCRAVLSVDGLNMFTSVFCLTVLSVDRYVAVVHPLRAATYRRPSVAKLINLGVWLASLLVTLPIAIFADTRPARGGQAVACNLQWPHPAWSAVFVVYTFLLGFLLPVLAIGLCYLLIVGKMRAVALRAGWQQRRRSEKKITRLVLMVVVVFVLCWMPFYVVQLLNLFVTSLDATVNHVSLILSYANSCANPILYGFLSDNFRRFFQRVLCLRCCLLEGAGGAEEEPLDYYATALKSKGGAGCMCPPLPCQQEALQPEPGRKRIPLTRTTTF
Sequence of Somatostatin receptor type 1 (Homo sapiens) (P30872 whole entry): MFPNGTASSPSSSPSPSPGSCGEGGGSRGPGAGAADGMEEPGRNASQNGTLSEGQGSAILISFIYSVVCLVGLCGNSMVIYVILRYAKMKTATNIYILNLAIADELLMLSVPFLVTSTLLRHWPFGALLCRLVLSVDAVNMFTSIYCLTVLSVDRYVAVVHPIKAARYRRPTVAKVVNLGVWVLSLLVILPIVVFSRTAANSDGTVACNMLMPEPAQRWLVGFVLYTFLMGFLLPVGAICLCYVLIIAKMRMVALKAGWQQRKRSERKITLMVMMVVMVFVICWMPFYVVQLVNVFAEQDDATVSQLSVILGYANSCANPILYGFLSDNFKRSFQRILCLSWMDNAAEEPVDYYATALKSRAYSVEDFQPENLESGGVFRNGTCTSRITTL
Sequence of Somatostatin receptor type 3 (Homo sapiens) (P32745 whole entry): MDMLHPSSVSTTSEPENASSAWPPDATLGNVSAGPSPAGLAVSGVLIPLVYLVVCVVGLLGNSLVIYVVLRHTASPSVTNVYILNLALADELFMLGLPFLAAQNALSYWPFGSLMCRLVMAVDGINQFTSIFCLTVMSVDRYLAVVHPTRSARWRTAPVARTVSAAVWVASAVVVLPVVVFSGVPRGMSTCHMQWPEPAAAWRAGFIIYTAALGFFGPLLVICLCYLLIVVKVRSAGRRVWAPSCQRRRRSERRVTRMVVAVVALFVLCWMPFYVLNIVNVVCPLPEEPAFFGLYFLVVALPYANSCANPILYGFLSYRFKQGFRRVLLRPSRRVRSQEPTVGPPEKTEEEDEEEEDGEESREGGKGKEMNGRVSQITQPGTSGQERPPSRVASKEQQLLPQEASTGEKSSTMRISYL

pKD [1] | pKD [2] | pKD [3] | pKD [4] | pKD [5] | SMILES
< 4 | < 4 | < 5 | < 4 | < 4 | CC(=O)N[C@H](CC(=O)N[C@@H](CCCCN)CC(=O)N[C@H](CC(=O)N[C@H](CC(N)=O)Cc1ccccc1)Cc1c[nH]c2ccccc12)[C@@H](C)O
< 5 | 4.88 | < 5 | 7.08 | < 5 | CC(=O)N[C@H](CC(=O)NC[C@H](CCCCN)C(=O)N[C@H](CC(=O)N[C@H](CC(N)=O)Cc1ccccc1)Cc1c[nH]c2ccccc12)[C@@H](C)O
< 4 | < 4 | < 5 | < 5 | < 4 | CC(=O)N[C@H](C(=O)N[C@@H](CCCCN)C(=O)N[C@@H](Cc1c[nH]c2ccccc12)C(=O)N[C@@H](Cc1ccccc1)C(N)=O)[C@@H](C)O (Ac-TKWF-NH2)

SMILES | pKD [1] | pKD [2] | pKD [3] | pKD [4] | pKD [5]
C[C@@H](O)[C@H](CO)NC(=O)[C@@H]1CSSC[C@H](NC(=O)[C@H](N)Cc2ccccc2)C(=O)N[C@@H](Cc2ccccc2)C(=O)N[C@H](Cc2c[nH]c3ccccc23)C(=O)N[C@@H](CCCCN)C(=O)N[C@@H]([C@@H](C)O)C(=O)N1 (H-[dF]CF[dW]KTC-{Threoninol(2S,3R)}; disulfide 2-7) |  |  | 8.6 |  | 
